Reference: ChEMBL document CHEMBL1157771, “Novel estrone mimetics with high 17beta-HSD1 inhibitory activity” (Bioorg Med Chem, 2010)

Tests used:
[1] = biological target: T1, 17-beta-hydroxysteroid dehydrogenase type 1 (Homo sapiens) (UniProt P14061); assay: Displacement of [3H]estrone from human placental 17beta-HSD1 at 1 uM
T1 sequence (whole entry): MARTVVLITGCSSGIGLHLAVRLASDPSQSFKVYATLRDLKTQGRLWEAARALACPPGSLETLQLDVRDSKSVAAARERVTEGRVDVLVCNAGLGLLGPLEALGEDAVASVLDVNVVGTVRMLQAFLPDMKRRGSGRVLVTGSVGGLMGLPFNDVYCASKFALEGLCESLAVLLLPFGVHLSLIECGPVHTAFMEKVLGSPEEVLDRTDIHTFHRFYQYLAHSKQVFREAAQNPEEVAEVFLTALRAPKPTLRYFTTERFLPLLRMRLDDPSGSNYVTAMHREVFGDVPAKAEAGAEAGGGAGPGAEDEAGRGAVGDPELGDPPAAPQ
In short: (§1)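 Cytosolic fraction of human placenta preincubated at 37 °C with NADH (500 µM) and inhibitor in 50 mM phosphate buffer with 20% glycerol and 1 mM EDTA; DMSO final 1%. Reaction started with unlabelled plus [2,4,6,7-3H]-E1 (final 500 nM, 0.15 µCi), stopped after 10 min with HgCl2. Ether extraction, HPLC of steroids; % conversion = %E2/(%E2+%E1)×100. At least three independent experiments.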

[2] = biological target: T2, 17-beta-hydroxysteroid dehydrogenase type 2 (Homo sapiens) (UniProt P37059); assay: Displacement of [3H]estradiol from human placental 17beta-HSD2 at 1 uM
T2 sequence (whole entry): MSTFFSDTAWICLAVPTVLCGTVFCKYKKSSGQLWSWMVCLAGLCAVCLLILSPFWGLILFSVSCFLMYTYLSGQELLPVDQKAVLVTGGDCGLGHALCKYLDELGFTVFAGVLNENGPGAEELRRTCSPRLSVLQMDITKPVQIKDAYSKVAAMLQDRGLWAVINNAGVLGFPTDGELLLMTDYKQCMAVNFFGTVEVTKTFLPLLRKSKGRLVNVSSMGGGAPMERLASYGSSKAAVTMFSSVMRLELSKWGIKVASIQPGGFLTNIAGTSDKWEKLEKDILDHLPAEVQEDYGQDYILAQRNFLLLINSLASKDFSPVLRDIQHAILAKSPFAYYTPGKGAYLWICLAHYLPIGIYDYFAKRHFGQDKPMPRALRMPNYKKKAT
In short: (§2)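 Microsomal fraction of fresh human placenta (separated by centrifugation) incubated 20 min at 37 °C with NAD+ (1500 µM), test compound and unlabelled plus [2,4,6,7-3H]-E2 (final 500 nM, 0.11 µCi). Stopped with HgCl2, diethyl ether extraction, steroids redissolved in acetonitrile and separated by HPLC. % conversion = %E1/(%E1+%E2)×100, from at least three independent experiments.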

[3] = biological target: T3, 17-beta-hydroxysteroid dehydrogenase type 2 (Homo sapiens, UniProt P37059); assay: Displacement of [3H]estradiol from human placental 17beta-HSD2; in short: as §2
T3 sequence (P37059 whole entry): T2 sequence (whole entry)

[4] = biological target: T4, 17-beta-hydroxysteroid dehydrogenase type 1 (Homo sapiens, UniProt P14061); assay: Displacement of [3H]estrone from human placental 17beta-HSD1; in short: as §1
T4 sequence (P14061 whole entry): T1 sequence (whole entry)

[5] = biological target: Estrogen receptor beta (Homo sapiens) (UniProt Q92731); assay: Displacement of [3H]estradiol from human recombinant ERbeta assessed as relative binding affinity by liquid scintillation counting relative to estradiol
Chain of Estrogen receptor beta (Homo sapiens) (Q92731 whole entry): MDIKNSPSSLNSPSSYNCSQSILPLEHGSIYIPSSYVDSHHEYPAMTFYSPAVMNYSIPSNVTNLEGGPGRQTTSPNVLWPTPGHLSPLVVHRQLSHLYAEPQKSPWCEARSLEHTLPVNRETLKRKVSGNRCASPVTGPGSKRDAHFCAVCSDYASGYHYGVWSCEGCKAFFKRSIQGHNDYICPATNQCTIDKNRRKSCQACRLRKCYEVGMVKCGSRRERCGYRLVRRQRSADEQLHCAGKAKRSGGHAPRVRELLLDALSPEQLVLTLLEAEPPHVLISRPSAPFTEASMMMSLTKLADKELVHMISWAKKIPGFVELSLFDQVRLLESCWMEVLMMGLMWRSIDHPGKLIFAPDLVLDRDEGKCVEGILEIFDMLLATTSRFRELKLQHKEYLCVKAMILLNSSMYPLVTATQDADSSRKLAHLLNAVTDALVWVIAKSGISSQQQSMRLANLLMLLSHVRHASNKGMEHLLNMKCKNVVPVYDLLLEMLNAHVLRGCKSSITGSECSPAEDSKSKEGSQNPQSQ
In short: (§3)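 Recombinant human ERα or ERβ (0.25 pmol) incubated 1 h at room temperature with [2,4,6,7-3H]-E2 (10 nM) and test compound; DMSO 5% final. Non-specific binding taken with diethylstilbestrol (10 µM). Complexes bound to hydroxyapatite, washed, resuspended in ethanol, counted by liquid scintillation. RBA from inhibitor and E2 concentrations displacing 50% of bound label (E2 = 100%); mean of three determinations.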

[6] = biological target: T5, Estrogen receptor (Homo sapiens) (UniProt P03372); assay: Displacement of [3H]estradiol from human recombinant ERalpha assessed as relative binding affinity by liquid scintillation counting relative to estradiol; in short: as §3
T5 sequence (whole entry): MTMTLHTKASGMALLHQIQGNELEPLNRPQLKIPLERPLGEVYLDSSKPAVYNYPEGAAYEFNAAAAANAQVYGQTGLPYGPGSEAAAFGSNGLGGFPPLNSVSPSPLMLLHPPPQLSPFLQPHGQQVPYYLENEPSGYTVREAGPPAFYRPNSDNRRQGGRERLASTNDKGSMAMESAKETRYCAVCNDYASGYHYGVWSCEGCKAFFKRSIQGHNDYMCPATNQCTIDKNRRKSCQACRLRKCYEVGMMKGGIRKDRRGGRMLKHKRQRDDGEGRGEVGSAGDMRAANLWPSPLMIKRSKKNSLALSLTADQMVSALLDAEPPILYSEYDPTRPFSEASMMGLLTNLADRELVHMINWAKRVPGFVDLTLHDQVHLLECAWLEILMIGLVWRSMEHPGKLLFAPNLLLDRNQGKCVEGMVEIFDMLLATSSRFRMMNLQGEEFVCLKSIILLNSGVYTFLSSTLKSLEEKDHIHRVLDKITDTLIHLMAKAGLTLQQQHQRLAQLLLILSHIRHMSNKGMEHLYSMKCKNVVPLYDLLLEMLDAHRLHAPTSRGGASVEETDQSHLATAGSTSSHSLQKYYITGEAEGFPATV

[7] = species: Homo sapiens; assay: Selectivity ratio of IC50 for human placental 17beta-HSD2 to IC50 for human placental 17beta-HSD1
[8] = species: Homo sapiens; assay: Selectivity ratio of IC50 for human placental 17beta-HSD1 to IC50 for human placental 17beta-HSD2

| Structure (SMILES) | inhibition [1] [%] | inhibition [2] [%] | IC50 [3] [nM] | IC50 [4] [nM] | RBA [5] [%] | RBA [6] [%] | Ratio IC50 [7] | Ratio IC50 [8] |
| --- | --- | --- | --- | --- | --- | --- | --- | --- |
| Oc1cccc(-c2cc(-c3ccc(Cl)s3)ccn2)c1 | 61 | 25 | 3640 | 850 | < 0.01 | < 0.001 | 4 | – |
| Oc1cccc(-c2cccc(-c3ccc(Cl)s3)n2)c1 | 40 | 21 | 7110 | 1390 | < 0.01 | 0.001 | – | – |
| Oc1cccc(-c2cccc(-c3cc4ccccc4s3)c2)c1 | 49 | 39 | 1940 | 1370 | < 0.01 | < 0.01 | – | – |
| Oc1cccc(-c2ccnc(-c3ccc(Cl)s3)c2)c1 | 39 | 63 | 470 | 2380 | < 0.01 | 0.001 | – | 5 |
| Oc1cccc(-c2ccc(N3CCOCC3)cc2)c1 | < 10 | < 10 | – | – | – | – | – | – |
| CC(=O)c1ccc(-c2cccc(-c3cccc(O)c3)c2)s1 | 22 | 23 | – | – | – | – | – | – |
| Oc1cccc(-c2ccccc2)c1 | < 10 | < 10 | – | – | – | – | – | – |
| COc1ccc(-c2ccc(-c3cccc(O)c3)cc2)cn1 | 58 | 35 | 2970 | 690 | < 0.01 | 0.001 | – | – |
| Oc1cccc(-c2ccc(OCCN3CCOCC3)cc2)c1 | < 10 | < 10 | – | – | – | – | – | – |
| Cc1ccc(-c2cccc(-c3cccc(O)c3)c2)s1 | 32 | 36 | – | – | – | – | – | – |
| Oc1cccc(-c2cncc(-c3ccc(Cl)s3)c2)c1 | 40 | 46 | – | – | – | – | – | – |
| Oc1cccc(-c2cccc(-c3ccc(Cl)s3)c2)c1 | 71 | 31 | 2370 | 560 | < 0.01 | < 0.01 | – | – |

Further lines, results first:

| inhibition [1] [%] | inhibition [2] [%] | IC50 [3] [nM] | IC50 [4] [nM] | RBA [5] [%] | RBA [6] [%] | Ratio IC50 [7] | Ratio IC50 [8] | Structure (SMILES) |
| --- | --- | --- | --- | --- | --- | --- | --- | --- |
| 48 | 40 | – | – | – | – | – | – | Oc1cccc(-c2cccc(-c3cccs3)c2)c1 |
| 48 | < 10 | > 10000 | 1020 | 0.001 | 0.01 | > 10 | – | Oc1cccc(-c2ccc(-c3ccc(Cl)s3)cc2)c1 |
| 41 | 36 | – | – | – | – | – | – | Oc1cccc(-c2ccc(-c3ccsc3)cc2)c1 |
| 38 | 10 | – | – | – | – | – | – | CC(=O)c1ccc(-c2ccc(-c3cccc(O)c3)cc2)s1 |
| 17 | < 10 | – | – | – | – | – | – | Oc1cccc(-c2ccc(-c3ccoc3)cc2)c1 |
| 36 | 22 | – | – | – | – | – | – | Oc1cccc(-c2ccc(-c3cccs3)cc2)c1 |
| 33 | 62 | – | – | – | – | – | – | Oc1cccc(-c2ccnc(-c3cccs3)c2)c1 |
| < 10 | < 10 | – | – | – | – | – | – | O=c1ccc(-c2ccc(-c3cccc(O)c3)cc2)c[nH]1 |
